≈ marks a conversion by molar mass, not a printed value.
How the values were obtained:
[1] = test system: Staphylococcus aureus; assay: Antimicrobial activity against Staphylococcus aureus ATCC 29213 after 24 hrs by agar well diffusion method; type: functional
Summary of the method: (§1)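 Agar well diffusion. Inocula of 100 µL: bacteria 1 × 10^8 CFU/mL on nutrient agar, yeast 1 × 10^6 CFU/mL on Sabouraud dextrose agar, fungi 1 × 10^4 spore/mL on potato dextrose agar. 10 mm wells received 100 µL of compound at 100 mg/mL in DMSO. Bacteria incubated 24 h at 37 °C, fungi 48 h at 28 °C. Controls were DMSO, ciprofloxacin 50 µg/mL and ketoconazole 50 µg/mL. Inhibition zone diameter in mm, scored N.A. to ++++, average of triplicates.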

[2] = test system: Pseudomonas aeruginosa; assay: Antimicrobial activity against Pseudomonas aeruginosa ATCC 27953 after 24 hrs by agar well diffusion method; type: functional; summary of the method: as §1
[3] = test system: Klebsiella pneumoniae; assay: Antimicrobial activity against Klebsiella pneumoniae ATCC 13883 after 24 hrs by agar well diffusion method; type: functional; summary of the method: as §1
[4] = test system: Bacillus subtilis; assay: Antimicrobial activity against Bacillus subtilis ATCC 6633 after 24 hrs by agar well diffusion method; type: functional; summary of the method: as §1
[5] = Antioxidant activity in rat erythrocytes assessed as inhibition of peroxyl radicals-induced hemolysis at 2 mM after 2 hrs; type: functional; conditions: Erythrocyte, read-out: INH
Summary of the method: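 Rat blood from cardiac puncture, heparinized. Erythrocytes were washed three times in 0.15 M NaCl. A 10% suspension in PBS pH 7.4 was mixed with an equal volume of 200 mM AAPH in PBS containing sample, then shaken at 37 °C for 2 h. Mixture diluted with 8 volumes of PBS and centrifuged; supernatant A540 compared with a water-lysed sample for complete hemolysis. L-ascorbic acid was the positive control. Mean ± SD.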

[6] = test system: Candida albicans; assay: Antimicrobial activity against Candida albicans NRRL Y-477 after 48 hrs by agar well diffusion method; type: functional; summary of the method: as §1
[7] = Antioxidant activity assessed as ABTS radical scavenging activity at 2 mM; type: functional
Summary of the method: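 ABTS (60 µM, 2 mL) was oxidized with MnO2 (25 mg/mL, 3 mL) in 0.1 M phosphate buffer pH 7, then centrifuged and filtered, with A734 adjusted to about 0.5. 50 µL of 2 mM compound in MeOH/phosphate buffer (1:1) was added. Colour loss expressed as % inhibition. L-ascorbic acid was the standard; blank and negative controls used MeOH/buffer.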

[8] = test system: Escherichia coli; assay: Antimicrobial activity against Escherichia coli ATCC 25922 after 24 hrs by agar well diffusion method; type: functional; summary of the method: as §1
[9] = Cytotoxicity against mouse EAC cells assessed as cell viability using trypan blue staining after 2 hrs by hemocytometer analysis; type: functional, cell-based; conditions: Ehrlich
[10] = test system: Aspergillus niger; assay: Antimicrobial activity against Aspergillus niger after 48 hrs by agar well diffusion method; type: functional; summary of the method: as §1
[11] = test system: Priestia megaterium; assay: Antimicrobial activity against Bacillus megaterium ATCC 9885 after 24 hrs by agar well diffusion method; type: functional; summary of the method: as §1

SMILES | diameter of the inhibition zone (DIZ) [1] | diameter of the inhibition zone (DIZ) [2] | diameter of the inhibition zone (DIZ) [3] | diameter of the inhibition zone (DIZ) [4] | percent hemolysis at 2000 µM [5] | diameter of the inhibition zone (DIZ) [6] | inhibition [7] | diameter of the inhibition zone (DIZ) [8] | IC50 [9] | diameter of the inhibition zone (DIZ) [10] | diameter of the inhibition zone (DIZ) [11]
C/C(=N\N=C1\NC(=O)/C(=C/c2cn(-c3ccccc3)nc2-c2cccs2)S1)c1nc(-c2ccccc2)[nH]c1C | <=4 mm | <=4 mm | <=4 mm | <=4 mm | 3.45% | <=4 mm | 76.2% | <=4 mm | 8.25 mg/L (≈ 15 µM) | <=4 mm | <=4 mm
C/C(=N\N=C1\N=C(c2cc3ccccc3oc2=O)CS1)c1nc(-c2ccccc2)[nH]c1C | <=4 mm | <=4 mm | <=4 mm | <=4 mm | 2.5% | <=4 mm | 61.6% | <=4 mm | 125 mg/L (≈ 283 µM) | <=4 mm | <=4 mm
C/C(=N\NC(=O)CC#N)c1nc(-c2ccccc2)[nH]c1C | <=4 mm | <=4 mm | <=4 mm | <=4 mm | 3.65% | <=4 mm | 48.2% | <=4 mm | 125 mg/L (≈ 445 µM) | <=4 mm | <=4 mm
C/C(=N\N=C1\N=C2N=c3ccccc3=NC2S1)c1nc(-c2ccccc2)[nH]c1C (stereo not drawn) | <=4 mm | <=4 mm | <=4 mm | <=4 mm | 1.1% | <=4 mm | 37.4% | <=4 mm | 4.25 mg/L (≈ 10.6 µM) | <=4 mm | <=4 mm
C/C(=N\NC(=O)/C(C#N)=C\c1cn(-c2ccccc2)nc1-c1cccs1)c1nc(-c2ccccc2)[nH]c1C | <=4 mm | <=4 mm | <=4 mm | <=4 mm | 5.55% | <=4 mm | 34.6% | <=4 mm | 125 mg/L (≈ 242 µM) | <=4 mm | <=4 mm
C/C(=N/NC(=O)c1cc2ccc(O)cc2oc1=N)c1nc(-c2ccccc2)[nH]c1C | <=4 mm | <=4 mm | <=4 mm | <=4 mm | 5.55% | <=4 mm | 4.56% | <=4 mm | 150 mg/L (≈ 375 µM) | <=4 mm | <=4 mm
C/C(=N\N=C1\N=C(c2cc3ccccc3o2)CS1)c1nc(-c2ccccc2)[nH]c1C | <=4 mm | <=4 mm | <=4 mm | <=4 mm | 1.9% | <=4 mm | 39.9% | <=4 mm | 21.5 mg/L (≈ 52 µM) | <=4 mm | <=4 mm
CC1=NC(=N/N=C(\C)c2nc(-c3ccccc3)[nH]c2C)/S/C1=N\Nc1ccccc1 | <=4 mm | <=4 mm | <=4 mm | <=4 mm | 6.4% | <=4 mm | 44.4% | <=4 mm | 20.2 mg/L (≈ 48.7 µM) | <=4 mm | <=4 mm
CC1=NC(=N/N=C(\C)c2nc(-c3ccccc3)[nH]c2C)/S/C1=N\Nc1ccc(Cl)cc1 | <=4 mm | <=4 mm | <=4 mm | <=4 mm | 1.7% | <=4 mm | 40.7% | <=4 mm | 20.2 mg/L (≈ 45 µM) | <=4 mm | <=4 mm
C/C(=N\N=C1\NC(=O)/C(=C/c2ccc(F)cc2)S1)c1nc(-c2ccccc2)[nH]c1C | <=4 mm | <=4 mm | <=4 mm | <=4 mm | 1.4% | <=4 mm | 79.2% | <=4 mm | 14.5 mg/L (≈ 34.6 µM) | <=4 mm | <=4 mm
O=C1O[C@H]([C@@H](O)CO)C(O)=C1O [ASCORBIC ACID] | – | – | – | – | 0.85% | – | 88.6% | – | – | – | –
C/C(=N\N=C1\NC(=O)/C(=C/c2cn(-c3ccccc3)nc2-c2cc3ccccc3o2)S1)c1nc(-c2ccccc2)[nH]c1C | <=4 mm | <=4 mm | <=4 mm | <=4 mm | 1.5% | <=4 mm | 35.9% | <=4 mm | 125 mg/L (≈ 215 µM) | <=4 mm | <=4 mm
O=c1[nH]cc(F)c(=O)[nH]1 [FLUOROURACIL] | – | – | – | – | – | – | – | – | 1.5 mg/L (≈ 11.5 µM) | – | –
C/C(=N\NC(=O)/C(C#N)=C\c1cn(-c2ccccc2)nc1-c1cc2ccccc2o1)c1nc(-c2ccccc2)[nH]c1C | <=4 mm | <=4 mm | <=4 mm | <=4 mm | 5.55% | <=4 mm | 34.6% | <=4 mm | 125 mg/L (≈ 227 µM) | <=4 mm | <=4 mm
CC(=O)N1CCN(c2ccc(OCC3COC(Cn4ccnc4)(c4ccc(Cl)cc4Cl)O3)cc2)CC1 (stereo not drawn) [KETOCONAZOLE] | <=4 mm | <=4 mm | <=4 mm | <=4 mm | – | >=21 mm | – | <=4 mm | – | >=21 mm | <=4 mm

From ChEMBL document CHEMBL1770090, “Synthesis, antimicrobial, antioxidant, anti-hemolytic and cytotoxic evaluation of new imidazole-based heterocycles” (Eur J Med Chem, 2011)
